Rows were chosen to be rich in hits. Some 2.6% of all compounds tested hit in one or more screens of this group.
NadD block = blocks S. aureus nicotinate mononucleotide adenylyltransferase. inhibition, % at 20 µM. purified NadD enzyme, colorimetric absorbance read-out. 360,000 compounds, 0.78% hits; in the data active = inhibition above about 26%
core dimer inh = HCV core protein dimerization inhibition. TR-FRET GST/Flag-core106 dimerization, 1536-well. inhibition, % at 5 µM. 300,000 compounds, 0.33% hits. AID 1899;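 active = inhibition above the mean of all tested compounds plus 3 SD, set per screening campaign, cut at about 45% in these data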
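assay system = GST-tagged and Flag-tagged HCV core protein residues 1-106 | controls = unlabelled core106 and no-GST-core106 wells | incubation = compound-protein-antibody incubation 4 h at 22.5 °C | probe or stimulus = Eu donor and XL665 acceptor anti-tag antibodies | read-out = % inhibition based on acceptor/donor emission ratio | signal = TR-FRET 671 and 617 nm emission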
ABHD5 PLIN5 PPI = inhibitors of human ABHD5-perilipin-5 interaction; Q00G26+Q8WTS1; Split G. princeps luciferase complementation, luminescence, 4 h; inhibition, % at 4 µM; 360,000 compounds, 0.78% hits;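 active = inhibition above the mean inhibition across every tested compound plus 3 SD, cut at about 22% in these data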;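 also: 0% = DMSO only wells and the 100% control is not disclosed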
rCAG RNA binder = binds r(CAG) RNA repeats. inhibition, % at 3 µM. r(CAG) RNA repeat, TO-PRO-1 dye displacement fluorescence. AID 651821. 370,000 compounds, 1.3% hits;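 active = inhibition above the plate cutoff, the mean of all test compounds on that plate plus 3 SD, cut at about 35% in these data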;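 also: 0% = DMSO alone and 100% = 100 µM mitoxantrone as full dye displacement; higher means more dye released from RNA so lower well fluorescence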
Active calls of the source: *.

How did O=C(CC[C@H]1O[C@@H](n2ccc(=O)[nH]c2=O)[C@H](O)[C@@H]1O)NCCN1CCOCC1 do in these assays?
NadD block: 4; ABHD5 PLIN5 PPI: -5; rCAG RNA binder: 1

What do the screens show for `O=C(O)C1Nc2c(O)cccc2C2C=CCC12` (centres undefined)?
NadD block: 40*; core dimer inh: 50*; ABHD5 PLIN5 PPI: 17; rCAG RNA binder: 82*

How did CCOc1ccc(C(C)=O)cc1CSc1nnc(-c2ccoc2C)n1N do in these assays?
NadD block: 8; core dimer inh: 46*; ABHD5 PLIN5 PPI: 10; rCAG RNA binder: 4

What do the screens show for `O=C(CBr)c1ccc([N+](=O)[O-])c(CS(=O)(=O)c2ccc(Cl)cc2)c1`?
NadD block: -2; core dimer inh: -5; ABHD5 PLIN5 PPI: 27*; rCAG RNA binder: 14

How did O=C(O)c1cc(N/N=C/c2ccc(N3CCOCC3)s2)ccc1Cl do in these assays?
NadD block: 13; core dimer inh: -29; ABHD5 PLIN5 PPI: -6; rCAG RNA binder: 75*

What do the screens show for `S=c1nc(SCc2ccccc2)[nH]c2ccccc12`?
NadD block: -3; core dimer inh: 65*; ABHD5 PLIN5 PPI: -8; rCAG RNA binder: 22

How did Cc1ccc(N2C(=O)C3C4C=CC(C4)C3C2=O)cc1C (centres undefined) do in these assays?
NadD block: -4; core dimer inh: 0; ABHD5 PLIN5 PPI: -3; rCAG RNA binder: 2

How did COc1ccc2c(c1)CNC2CS(=O)(=O)NCc1ccccc1 (centres undefined) do in these assays?
rCAG RNA binder: 8

How did CCOc1ccc(-c2cccc(NS(=O)(=O)c3cc([N+](=O)[O-])ccc3Cl)c2)nn1 do in these assays?
NadD block: 3; core dimer inh: 13; ABHD5 PLIN5 PPI: 2; rCAG RNA binder: 40*

What do the screens show for `C/C(=N\NC(=O)c1cccnc1)c1cccc([N+](=O)[O-])c1`?
NadD block: -6; core dimer inh: -2; ABHD5 PLIN5 PPI: 3; rCAG RNA binder: -2

How did Nc1ccc(N)c(C(=O)O)c1 do in these assays?
NadD block: 33*; core dimer inh: 17; ABHD5 PLIN5 PPI: -6

How did Cc1cc(C)cc(N2Cc3ccccc3C2)c1 do in these assays?
NadD block: -2; core dimer inh: 62*; ABHD5 PLIN5 PPI: -7; rCAG RNA binder: 2

Results for Nc1ccc(C(=O)O)c(O)c1 ?
NadD block: 0; core dimer inh: 8; ABHD5 PLIN5 PPI: -2; rCAG RNA binder: 4

Results for CC(C)(C)n1nc2c(c1NC(=O)COc1ccc(Cl)cc1)CSC2 ?
NadD block: 46*; core dimer inh: 1; ABHD5 PLIN5 PPI: -1

Results for CS(=O)(=O)c1ccc2nc(NC(=O)CCC(=O)c3cccs3)sc2c1 ?
NadD block: 14; core dimer inh: 74*; ABHD5 PLIN5 PPI: -1; rCAG RNA binder: 20

What do the screens show for `Cc1ccc(S(=O)(=O)/N=C2/NC(=O)/C(=C/c3cccnc3)S2)cc1`?
NadD block: 7; core dimer inh: 3; ABHD5 PLIN5 PPI: -1; rCAG RNA binder: 15

How did O=S(=O)(O)c1cccc2c(N=Nc3ccc(O)c4ncccc34)cccc12 do in these assays?
NadD block: -3; core dimer inh: -16; ABHD5 PLIN5 PPI: 36*

What do the screens show for `N#C/C(=C/c1ccc(N2CCCCCC2)o1)c1ccc(F)cc1`?
NadD block: 22; core dimer inh: 7; ABHD5 PLIN5 PPI: 71*

What do the screens show for `COc1ccc(OC)c(-c2c3cc(O)c(=O)cc-3oc3cc(O)c(O)cc23)c1`?
NadD block: 39*; core dimer inh: 39; ABHD5 PLIN5 PPI: 16

What do the screens show for `COCC(=O)Nc1ccc(S(=O)(=O)Nc2cc(C)nc(C)n2)cc1`?
NadD block: -2; core dimer inh: 3; ABHD5 PLIN5 PPI: -1

What do the screens show for `CN(C)C(CNC(=O)c1cccc(S(=O)(=O)Nc2ccccc2Cl)c1)c1ccco1` (centres undefined)?
NadD block: 1; ABHD5 PLIN5 PPI: 6; rCAG RNA binder: 9

What do the screens show for `O=c1c2cc(F)ccc2sn1-c1ccc(F)cc1`?
NadD block: 7; ABHD5 PLIN5 PPI: 33*

What do the screens show for `COc1cccc(OCc2cc(/C=N/NC(=O)c3ccn[nH]3)ccc2OC)c1`?
NadD block: 9; core dimer inh: 48*; ABHD5 PLIN5 PPI: -6; rCAG RNA binder: 11

What do the screens show for `COc1cccc(-c2nc(=S)c3c(n2Cc2ccco2)CCCC3)c1`?
NadD block: 16; core dimer inh: -2; ABHD5 PLIN5 PPI: 1; rCAG RNA binder: 14

What do the screens show for `COC(=O)c1c(NC(=O)COC(=O)c2ccccc2O)sc2c1CCCCC2`?
NadD block: 2; core dimer inh: 0; ABHD5 PLIN5 PPI: -1; rCAG RNA binder: 3

Results for CCCn1cc(CCC(=O)Nc2ccc(Oc3cccnc3)cc2)c2ccccc21 ?
rCAG RNA binder: 4

What do the screens show for `Cc1ccc(/C=C2\SC(=S)N(/N=C/c3cc([N+](=O)[O-])ccc3O)C2=O)o1`?
NadD block: 37*; core dimer inh: 5; ABHD5 PLIN5 PPI: -4

What do the screens show for `COc1ccc(N2Cc3ccc(C(=O)N/N=C\c4ccc(O)cc4O)cc3C2)cc1`?
core dimer inh: 68*

Results for Cn1nc(C(C)(C)C)cc1N1C(=O)CCC1(C)C(=O)Nc1ccc2ccccc2c1 (centres undefined) ?
NadD block: -10; ABHD5 PLIN5 PPI: 2; rCAG RNA binder: 3

What do the screens show for `CN1CCN(CC(=O)N2CCn3c4c(c5cc(C6CCCCC6)ccc53)CCCC42)CC1` (centres undefined)?
NadD block: 8; core dimer inh: -10; ABHD5 PLIN5 PPI: 23*

How did Cc1ccc(S(=O)(=O)Nc2nc3ccccc3nc2Nc2cccc(S(=O)(=O)N3CCCC3)c2)cc1 do in these assays?
NadD block: 10; core dimer inh: 22; ABHD5 PLIN5 PPI: 2; rCAG RNA binder: 21

How did CC(C)C[C@@H]1COc2cc(Br)ccc2S(=O)(=O)N1Cc1cn(CC2CCCCC2)nn1 do in these assays?
rCAG RNA binder: 0

What do the screens show for `Cc1ccc(OCC(=O)Nc2cc(C(=O)O)cc(C(=O)O)c2)cc1C`?
NadD block: 6; core dimer inh: 4; ABHD5 PLIN5 PPI: 1; rCAG RNA binder: 7

What do the screens show for `O=C(Nc1ccc(N2CCN(c3ccc(O)cc3)CC2)cc1)Oc1ccccc1`?
NadD block: 28; core dimer inh: 59*; ABHD5 PLIN5 PPI: -10; rCAG RNA binder: 4

Results for CC(C)C[C@H]1CNC(=S)N1C[C@H]1CCCN1C[C@H](Cc1ccccc1)N1C[C@H](Cc2ccc(O)cc2)N(CCc2ccccc2)C1=S ?
NadD block: 26; ABHD5 PLIN5 PPI: 10; rCAG RNA binder: 12

Compound activity: PubChem BioAssay, several laboratories
